Measured values: ChEMBL document CHEMBL3875225, “Design, synthesis and biological evaluation of 7-(aryl)-2,3-dihydro-[1,4]dioxino[2,3-g]quinoline derivatives as potential Hsp90 inhibitors and anticancer agents” (Bioorg Med Chem, 2017)
Calls of active or inactive are those of the source. The rule behind the calls is not given here.

Tests used:
[1] = Antiproliferative activity against human MCF7 cells after 48 hrs by MTT assay; format: functional, cell-based; details: for IC50: Homo sapiens, MCF7, 48 h
How it was run: (§1)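 5000 cells seeded per well in RPMI complete medium; next day medium replaced with medium containing a range of compound concentrations, with a no-drug control and 17-AAG as reference. After 48 h at 37 °C, 5% CO2, MTT (4 mg/mL solution) added for 3 h. Formazan dissolved in DMSO, absorbance read at 540 nm. Triplicate determinations; mean SD from dose-response curves of three independent experiments.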

[2] = Antiproliferative activity against human A549 cells after 48 hrs by MTT assay; format: functional, cell-based; details: for IC50: Homo sapiens, A549, 48 h; how it was run: as §1
[3] = Antiproliferative activity against human DU145 cells after 48 hrs by MTT assay; format: functional, cell-based, DU-145; details: for IC50: Homo sapiens, DU-145, 48 h; how it was run: as §1
[4] = molecular target: T1, Heat shock protein HSP90 (Homo sapiens) (UniProt P07900+P08238); experiment: Inhibition of HSP90 in human MCF7 cells assessed as decrease in Her2 protein expression at 50 uM after 24 hrs by Western blot method relative to control; format: cell-based
How it was run: (§2)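 MCF-7 cells seeded at 10⁶ per 25 cm² flask and treated 24 h with 50 µM compound; DMSO vehicle control, 0.5 μM 17-AAG reference. Lysis in Tris-HCl pH 7.4 buffer with protease/phosphatase inhibitors. 50 µg protein resolved on 10% SDS-PAGE, transferred to PVDF, blocked 2 h in 5% skim milk/TBST at 4 °C. Probed 2 h with rabbit anti-Her-2 and anti-Hsp-70 (1:3000); β-tubulin also blotted.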

[5] = molecular target: T1, Heat shock protein HSP90 (Homo sapiens); experiment: Inhibition of HSP90 in human MCF7 cells assessed as induction of HSP70 protein expression at 50 uM after 24 hrs by Western blot method relative to control; format: cell-based; how it was run: as §2
[6] = Effect on beta-tubulin protein expression in human MCF7 cells at 50 uM after 24 hrs by Western blot method; format: cell-based; details: mcf7, 24 h; how it was run: as §2

SMILES | IC50 [1] [µM] | IC50 [2] [µM] | IC50 [3] [µM] | inhibition [4] [%] | inhibition [5] | Activity [6] | Activity [1] [µM] | Activity [2] [µM] | Activity [3] [µM]
O=C(O)c1cc(-c2ccccc2)nc2cc3c(cc12)OCCO3 | > 100 | > 100 | > 100 | – | – | – | – | – | –
OCc1cc(-c2ccccc2)nc2cc3c(cc12)OCCO3 | 22.7 | > 100 | 86.1 | > 50 | Active | Non-Toxic | – | – | –
COc1ccc(-c2cc(CO)c3cc4c(cc3n2)OCCO4)cc1O | 40 | 94.2 | 89.7 | > 50 | Active | Non-Toxic | – | – | –
COc1ccc(-c2cc(CO)c3cc4c(cc3n2)OCCO4)cc1OC | 6.7 | 82.1 | 11.5 | > 50 | Active | Non-Toxic | – | – | –
O=C(O)c1cc(-c2ccc(O)cc2)nc2cc3c(cc12)OCCO3 | > 100 | > 100 | > 100 | – | – | – | – | – | –
COc1cc(-c2cc(C(=O)O)c3cc4c(cc3n2)OCCO4)ccc1O | > 100 | > 100 | > 100 | – | – | – | – | – | –
C=CCNC1=C2C[C@@H](C)C[C@H](OC)[C@H](O)[C@@H](C)/C=C(\C)[C@H](OC(N)=O)[C@@H](OC)/C=C\C=C(/C)C(=O)NC(=CC1=O)C2=O [TANESPIMYCIN] | 0.192 | 0.286 | 0.282 | – | – | – | – | – | –
COc1cc(/C=N/c2ccc3c(c2)OCCO3)ccc1O | – | – | – | – | – | – | >100 | >100 | >100
COc1cc(-c2cc(CO)c3cc4c(cc3n2)OCCO4)ccc1O | 25.7 | 87.8 | 86.8 | > 50 | Active | Non-Toxic | – | – | –
COc1cc(-c2cc(C(=O)O)c3cc4c(cc3n2)OCCO4)cc(OC)c1OC | > 100 | > 100 | > 100 | – | – | – | – | – | –
CC(=O)Nc1ccc(-c2cc(C(=O)O)c3cc4c(cc3n2)OCCO4)cc1 | > 100 | > 100 | > 100 | – | – | – | – | – | –
Cc1ccc(-c2cc(C(=O)O)c3cc4c(cc3n2)OCCO4)cc1 | > 100 | > 100 | > 100 | – | – | – | – | – | –
COc1cc(/C=N/c2ccc3c(c2)OCCO3)cc(OC)c1OC | – | – | – | – | – | – | >100 | >100 | >100
O=C(O)c1cc(-c2cccc(O)c2)nc2cc3c(cc12)OCCO3 | > 100 | > 100 | > 100 | – | – | – | – | – | –
COc1ccc(/C=N/c2ccc3c(c2)OCCO3)cc1OC | – | – | – | – | – | – | >100 | >100 | >100
COc1ccc(-c2cc(C(=O)O)c3cc4c(cc3n2)OCCO4)cc1OC | > 100 | > 100 | > 100 | – | – | – | – | – | –
COc1cc(-c2cc(CO)c3cc4c(cc3n2)OCCO4)cc(OC)c1OC | 4.53 | 46.9 | 64.2 | > 50 | Active | Non-Toxic | – | – | –
COc1ccc(-c2cc(CO)c3cc4c(cc3n2)OCCO4)cc1 | 24 | > 100 | 21.4 | > 50 | Active | Non-Toxic | – | – | –
COc1ccc(-c2cc(C(=O)O)c3cc4c(cc3n2)OCCO4)cc1 | > 100 | > 100 | > 100 | – | – | – | – | – | –
Oc1ccc(/C=N/c2ccc3c(c2)OCCO3)cc1 | – | – | – | – | – | – | >100 | >100 | >100
COc1ccc(-c2cc(C(=O)O)c3cc4c(cc3n2)OCCO4)cc1O | > 100 | > 100 | > 100 | – | – | – | – | – | –
